KCNQ1 act – potentiators or activators of KCNQ1 channel, primary screen, cell-based, thallium flux, high-throughput | Potassium voltage-gated channel subfamily KQT member 1 (Homo sapiens), P51787 | CHO-K1 KCNQ1, thallium flux FluxOR fluorescence; active compounds read high | B-score at 10 µM | 310,000 compounds, 0.35% hits | AID 2648, 2010;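 active = fluorescence ratio B-score, a plate-corrected score, at least three library SD, with initial intensity B-score within 5 SD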
Target sequence (P51787 whole entry, looked up): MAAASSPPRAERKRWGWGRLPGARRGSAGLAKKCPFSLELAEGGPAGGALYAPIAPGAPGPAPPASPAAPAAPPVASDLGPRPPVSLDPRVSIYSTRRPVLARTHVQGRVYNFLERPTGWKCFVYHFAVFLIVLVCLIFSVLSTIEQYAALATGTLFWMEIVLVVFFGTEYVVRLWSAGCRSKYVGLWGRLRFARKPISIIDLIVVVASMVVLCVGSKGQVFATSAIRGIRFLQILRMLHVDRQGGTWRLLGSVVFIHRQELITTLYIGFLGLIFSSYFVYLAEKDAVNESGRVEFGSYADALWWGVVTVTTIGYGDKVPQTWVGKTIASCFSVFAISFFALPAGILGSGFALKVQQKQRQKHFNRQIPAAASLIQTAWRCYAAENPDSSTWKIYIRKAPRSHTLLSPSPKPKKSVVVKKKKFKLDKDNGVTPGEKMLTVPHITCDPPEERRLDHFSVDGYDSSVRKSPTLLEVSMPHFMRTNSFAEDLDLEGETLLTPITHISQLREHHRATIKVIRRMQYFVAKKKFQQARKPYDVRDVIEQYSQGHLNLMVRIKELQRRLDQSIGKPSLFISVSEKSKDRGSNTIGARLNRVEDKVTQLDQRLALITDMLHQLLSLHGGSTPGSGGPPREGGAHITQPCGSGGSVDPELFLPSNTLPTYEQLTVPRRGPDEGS
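Assay system: CHO-K1 cells stably expressing KCNQ1; Medium: assay buffer with matched DMSO; Also added: K+/Tl+ depolarizing stimulus; Dosing: single dose; Timing: dye 90 min, compound 20 min, room temperature; Measured by: kinetic FluxOR thallium fluorescence, 10-s 1-Hz baseline, 110-s post-stimulus read; Read-out: peak-minus-minimum fluorescence over initial fluorescence, negative-control normalized, B-scored.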
Kir21 block – inhibitors of mouse Kir2.1 inward-rectifier potassium channel; Inward rectifier potassium channel 2 (Mus musculus), P35561; 310,000 compounds, 0.85% hits; HEK293-Kir2.1, FluxOR thallium flux fluorescence; active compounds read low; B-score at 10 µM;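 active = fluorescence ratio B-score at or below minus 3 SD of library scores, with starting-brightness B-score within 2 SD, cut at about -4.2 in these data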;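 note: channel flux triggered by added potassium and thallium sulfate stimulus; B-score of peak minus minimum fluorescence over baseline after thallium stimulus; more negative B-score means stronger Kir2.1 block with less thallium influx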
KCNQ1 inh – inhibitors of human KCNQ1 channel, primary screen, cell-based, thallium flux, high-throughput; 310,000 compounds, 1.3% hits; Potassium voltage-gated channel subfamily KQT member 1 (Homo sapiens), P51787; AID 2642, 2010; CHO-K1 KCNQ1, FluxOR thallium flux fluorescence; active compounds read high; B-score at 10 µM;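 active = compounds whose thallium flux B-score, printed positive for inhibition, exceeds three library SD while starting fluorescence stays within three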;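 note: channel opened by potassium depolarization with thallium stimulus after 20 min compound exposure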
KCNK9 inh-1 – KCNK9 potassium channel inhibitors, primary screen, HEK293 cells, thallium flux. Potassium channel subfamily K member 9 (Homo sapiens), Q9NPC2. FluxOR thallium flux fluorescence; active compounds read low. B-score at 10 µM. 310,000 compounds, 1.2% hits. AID 488922, 2010;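 active = ratio B-score over 3 SD below the library mean, with starting fluorescence within 5 SD of its mean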;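 note: negative B-score means less thallium flux so channel inhibition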
KCNK3 block – human KCNK3 channel inhibitors, primary screen, CHO cells, FluxOR thallium flux, B-score | Potassium channel subfamily K member 3 (Homo sapiens), O14649 | FluxOR fluorescence; active compounds read low | B-score at 10 µM | 340,000 compounds, 0.84% hits | AID 602410, 2012;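 active = B-score under library mean minus 4 SD, starting fluorescence ratio at most library mean plus 5 SD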;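 note: more negative B-score means stronger inhibition of thallium flux through KCNK3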
hERG protect – hERG rescue from dofetilide block, primary screen, cell-based, CHO-hERG, FluxOR thallium flux, dofetilide IC70 | AID 1511, 2009 | 310,000 compounds, 0.51% hits | activation (rescue from dofetilide block), less the hit threshold, % at 10 µM | Voltage-gated inwardly rectifying potassium channel KCNH2 (Homo sapiens), Q12809 | dofetilide IC70 present;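 active = activation above the mean of controls blocked by dofetilide plus 5 SD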;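 note: thallium influx through hERG after potassium depolarization seen as dye fluorescence rise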
hERG inh – hERG channel inhibition, counter-screen for Kir2.1 inhibitor project, cell-based, thallium flux; inhibition, % at 10 µM; hERG-expressing cells; shares compounds with Kir21 block; 320 compounds, 20% hits;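 note: host cells are CHO cells stably expressing hERG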
KCNK9 inh-2 – KCNK9 channel inhibition, selectivity assay for Kir2.1 inhibitor project, cell-based; shares compounds with Kir21 block; KCNK9-expressing cells, ion flux inhibition; inhibition, % at 10 µM; 320 compounds, 5% hits; AID 2329, 2010
Kir2-1 patch inh – mouse Kir2.1 channel blockers, Kir2.1 inhibitor project, cell-based, secondary, automated electrophysiology; shares compounds with Kir21 block; Kir2.1 cells, automated patch-clamp current inhibition; inhibition, % at 25 µM; 320 compounds, 71% hits
KCNK9 inh conf – KCNK9 potassium channel inhibitors, confirmation, HEK293 cells, thallium flux, duplicate | FluxOR thallium flux fluorescence | inhibition, % at 10 µM | shares compounds with KCNK9 inh-1 | 4,900 compounds, 43% hits;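 active = thallium signal inhibited by more than 5 SD of the compound-free buffer control wells, on both duplicate plates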;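 note: 0% = assay buffer control wells without compound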
Kir2-1 spec – mouse Kir2.1 channel inhibition, confirmation, selectivity assay for KCNK9 modulator project, cell-based, HEK293, thallium flux; shares compounds with KCNK9 inh-1; Kir2.1 cells, FluxOR thallium flux fluorescence; inhibition, % at 10 µM; 4,900 compounds, 4% hits;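 active = thallium signal drop more than 5 SD beyond the mean of the no-compound control wells, seen in both duplicate plates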;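 note: signal is fluorescence rise after thallium addition divided by baseline fluorescence; plate controls were assay buffer only for no effect and full block by chlorpromazine control for full effect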
KCNK9 uninduced – thallium flux in non-induced HEK293 cells, confirmation, counter-screen for KCNK9 inhibitor project, cell-based, second counter screen, non-induced KCNK9-HEK293 | shares compounds with KCNK9 inh-1 | FluxOR thallium flux | inhibition, % at 10 µM | 4,900 compounds, 40% hits;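 active = thallium signal drop beyond 5 SD of the untreated control mean, on both duplicate plates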;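 note: plate controls were buffer only IC0 wells for no effect and SID17386958 at its maximal inhibitory level for full effect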
Starred values were filed as active, the others as inactive. Compounds with a hit are over-represented: about 3.7% of the library has one in this group of screens. Unless noted, the rule behind the calls is not given here.

COc1ccc(CNCc2cccc3ccccc23)cc1 was read as KCNQ1 act inactive, KCNQ1 inh inactive, KCNK9 inh-1 inactive, KCNK3 block inactive, hERG protect 0, hERG inh inactive and KCNK9 inh-2 inactive.
CCn1cc(C(=O)NCCc2ccccc2)c(=O)c2cc(S(=O)(=O)N(C)C)ccc21 was read as KCNQ1 act inactive, Kir21 block 3.5, KCNQ1 inh inactive, KCNK9 inh-1 inactive, KCNK3 block inactive, hERG protect -6, hERG inh inactive, KCNK9 inh-2 inactive and Kir2-1 patch inh inactive.
For O=C(c1ccc2c(=O)n(Cc3ccccc3Cl)c(=S)[nH]c2c1)N1CCOCC1 the results were KCNQ1 act inactive, Kir21 block -0.32, KCNQ1 inh inactive, KCNK9 inh-1 inactive, KCNK3 block inactive and hERG protect -8.
For Cc1onc(-c2ccccc2Cl)c1C(=O)c1ccccc1 the results were KCNQ1 act inactive, Kir21 block -6.4*, KCNQ1 inh inactive, KCNK9 inh-1 inactive, KCNK3 block inactive, hERG protect -11, hERG inh inactive, KCNK9 inh-2 inactive and Kir2-1 patch inh 11%*.
Screening CSCc1ccc(C(=O)N2CCCC(Nc3ccc(F)cc3)C2)o1 (centres undefined) returned KCNQ1 act inactive, Kir21 block -5.7*, KCNQ1 inh inactive, KCNK9 inh-1 inactive, KCNK3 block inactive, hERG protect -15, hERG inh inactive, KCNK9 inh-2 inactive, Kir2-1 patch inh 29%*, KCNK9 inh conf inactive, Kir2-1 spec 33%* and KCNK9 uninduced inactive.

Assay outcomes as filed in PubChem.
